Measured values collected from several papers.
Lines come from different studies, so protocols differ.
DPP4: Dipeptidyl peptidase 4 (DPP4, Homo sapiens, UniProt P27487)
CYP2C9: Cytochrome P450 2C9 (CYP2C9, Homo sapiens, UniProt P11712)
ENAH: Protein enabled homolog (ENAH, UniProt Q8N8S7)
CYP2C8: Cytochrome P450 2C8 (CYP2C8, Homo sapiens, UniProt P10632)

With `Cn1c(=O)cc(N2CCC(N)CC2)n(Cc2nc3ccc(Br)cc3c(=O)n2-c2ccc(Br)cc2)c1=O` the IC50 was 11.2 µM (DPP4; enzyme activity, inhibitor).
With `COc1cc(O)c2c(c1)C(=O)c1cc(C)cc(O)c1C2=O` the Ki was 3.69 µM (CYP2C9; enzyme activity, inhibitor; human, liver microsomes; pH 7.4).
The Ki of `Cn1cncc1[C@@](N)(c1ccc(Cl)cc1)c1ccc2c(c1)c(-c1cccc(Cl)c1)cc(=O)n2C` is reported as 0.35 µM (CYP2C9; enzyme activity, inhibitor; human, liver microsomes).
`Cn1c(=O)cc(N2CCC(N)CC2)n(Cc2nc3ccccc3c(=O)n2-c2ccc(F)c(Cl)c2)c1=O` gave an IC50 of 35.7 µM (DPP4; enzyme activity, inhibitor).
The Kd of `CC[C@H](C)[C@H](NC(=O)[C@H](Cc1c[nH]cn1)NC(=O)[C@@H](N)CCC(=O)O)C(=O)N1CCC[C@H]1C(=O)N1CCC[C@H]1C(=O)N1CCC[C@H]1C(=O)N1CCC[C@H]1C(=O)N[C@@H](CCCNC(=N)N)C(=O)N1CCC[C@H]1C(=O)N1CCC[C@H]1C(=O)N[C@@H](CCCCN)C(=O)N[C@@H](CCCNC(=N)N)C(=O)O` is reported as 13 µM (ENAH; binding, FP).
`CN(C)c1ncnc2c1ncn2[C@@H]1O[C@H](CCl)[C@@H](NC(=O)[C@H](CSC(c2ccccc2)c2ccccc2)NC(=O)OC(C)(C)C)[C@H]1O` has an IC50 of over 100 µM (Aminopeptidase N (ANPEP, Homo sapiens, UniProt P15144); enzyme activity, inhibitor, fluorescence).
The IC50 of `Cn1nc2c(=O)n(C3CC3)ccc2c1[C@](O)(c1cnc(C(F)(F)F)c(Cl)c1)C(F)(F)F` is reported as over 20 µM (CYP2C8; enzyme activity, inhibitor; human, liver microsomes; pH 7.4).
With `CO[C@]1(C(=O)N[C@@H](C)c2ccc(-n3cc(F)cn3)nc2)CC[C@H](c2nc(C)cc(Nc3cc(C)[nH]n3)n2)CC1` the Ki was 9.6 µM (CYP2C8; enzyme activity, inhibitor; human, liver microsomes).
`CC[C@@](N)(c1cnc(C(F)(F)F)c(Cl)c1)c1c2ncn(C3CC3)c(=O)c2nn1C` has an IC50 of over 20 µM (CYP2C9; enzyme activity, inhibitor; human, liver microsomes; pH 7.4).
`C=C(F)C(=O)N1CCN(c2nc(OC[C@@H]3CCCN3C)nc3c2CCN(c2cccc4cccc(Cl)c24)C3)C[C@@H]1CC#N` has a Ki of 3.2 µM (CYP2C9; enzyme activity, inhibitor; human, liver microsomes).
`Cn1c(=O)cc(N2CCC(N)CC2)n(Cc2nc3ccc(Br)cc3c(=O)n2-c2cccc(F)c2)c1=O` gave an IC50 of 22.1 µM (DPP4; enzyme activity, inhibitor).
For `Cn1nc2c(=O)n(C3CC3)cnc2c1[C@](O)(c1cnc(C(F)(F)F)c(Cl)c1)C(F)(F)F`, the IC50 was over 20 µM (CYP2C8; enzyme activity, inhibitor; human, liver microsomes; pH 7.4).
With `CSCC[C@H](NC(=O)[C@H](CCC(=O)O)NC(=O)[C@H](CS)NC(=O)[C@H](CO)NC(=O)[C@H](CC(C)C)NC(=O)[C@H](CCC(=O)O)NC(=O)[C@@H](N)CCC(=O)O)C(=O)N[C@@H](CCC(=O)O)C(=O)NCC(=O)N[C@@H](CC(N)=O)C(=O)N[C@@H](CC(C)C)C(=O)N[C@@H](CCC(=O)O)C(=O)N[C@@H](Cc1c[nH]cn1)C(=O)N[C@@H](CC(C)C)C(=O)N1CCC[C@H]1C(=O)N1CCC[C@H]1C(=O)N1CCC[C@H]1C(=O)N1CCC[C@H]1C(=O)N[C@@H](CCSC)C(=O)N[C@@H](CCC(=O)O)C(=O)N[C@H](C(=O)N[C@@H](CC(C)C)C(=O)N[C@@H](CCSC)C(=O)N[C@@H](CC(=O)O)C(=O)N[C@@H](CCCCN)C(=O)N[C@@H](CO)C(=O)N[C@@H](Cc1ccccc1)C(=O)N[C@@H](C)C(=O)N[C@@H](CO)C(=O)N[C@@H](CC(C)C)C(=O)N[C@@H](CCC(=O)O)C(=O)N[C@@H](CO)C(=O)N1CCC[C@H]1C(=O)N[C@@H](CCC(=O)O)C(=O)N[C@@H](CO)C(=O)O)C(C)C` the Kd was 3.1 µM (ENAH; binding, fluorescence).
